From PubChem BioAssay
M5 ag: CHRM5 agonism in calcium assay; P08912; hit rate 0.19% among 360,000; AID 624037; CHO-K1 hM5 cells, Fluo-8 calcium fluorescence; 0% DMSO wells, 100% maximal acetylcholine response; activation, % at 3 µM;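 active = activation above the run's mean over test compounds plus 3 SD, cut at about 23% in these data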;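 also: signal is peak over basal fluorescence ratio across the kinetic read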
Target sequence (P08912 whole entry, looked up): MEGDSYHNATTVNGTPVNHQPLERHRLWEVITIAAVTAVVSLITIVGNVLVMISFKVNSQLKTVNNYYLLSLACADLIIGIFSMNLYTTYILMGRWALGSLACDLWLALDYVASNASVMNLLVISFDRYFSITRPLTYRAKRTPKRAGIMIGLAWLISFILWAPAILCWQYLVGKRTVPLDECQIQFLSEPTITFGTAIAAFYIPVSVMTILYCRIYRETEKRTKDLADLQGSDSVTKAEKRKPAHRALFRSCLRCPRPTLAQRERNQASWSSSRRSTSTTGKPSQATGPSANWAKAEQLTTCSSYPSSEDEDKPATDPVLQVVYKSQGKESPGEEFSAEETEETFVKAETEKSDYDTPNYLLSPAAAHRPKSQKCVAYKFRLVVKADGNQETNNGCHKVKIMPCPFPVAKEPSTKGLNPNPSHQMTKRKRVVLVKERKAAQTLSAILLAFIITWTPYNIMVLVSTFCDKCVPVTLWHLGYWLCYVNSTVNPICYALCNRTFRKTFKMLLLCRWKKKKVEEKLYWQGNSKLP
CHRM5 PAM: potentiates acetylcholine response at human M5 receptor; activation, % at 3 µM; P08912; hit rate 0.3% among 360,000; CHO-K1 hM5, Fluo-8 calcium, ACh EC20 PAM; 0% = ACh EC20, 100% = ACh EC100;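 active = activation above the run cutoff, the mean activation of all test compounds plus 3 SD, cut at about 18% in these data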
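System – CHO-K1 hM5 cells · Compound – 3 µM, single dose · Incubation – compound preincubation 140 s before EC20 acetylcholine addition · Technique – Fluo-8 calcium fluorescence · Measure – Max/basal fluorescence ratio as % of EC20–EC100 ACh window · Benchmarks – low control EC20 acetylcholine (0%), high control EC100 acetylcholine (100%) · Replication – singlicate, one well per test compound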
CHRM4 antagonist: CHRM4 antagonism in calcium assay. P08173. CHO-hM4 cells, ACh EC80, Fluo-8 calcium fluorescence. inhibition, % at 3 µM. hit rate 0.73% among 360,000. AID 624125;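 active = inhibition above its plate's cutoff, the mean inhibition of sample wells plus 3 SD, cut at about 27% in these data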;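 also: 0% = acetylcholine EC80 with DMSO and 100% = DMSO without agonist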
M4 ag: agonists of human muscarinic M4 receptor (CHRM4); P08173; hit rate 0.14% among 360,000; CHO-K1 hM4/Gqi5, Fluo-8 calcium fluorescence; vehicle 0%, full acetylcholine response 100%; activation, % at 3 µM;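 active = activation above the run mean over all test wells plus 3 SD, cut at about 32% in these data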;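 also: peak over basal fluorescence ratio per well then scaled between controls; 0% = DMSO wells and 100% = acetylcholine at EC100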
M4 PAM: CHRM4 positive allosteric modulation | activation, % at 3 µM | hit rate 0.4% among 360,000 | CHO-K1 hM4/Gqi5, Fluo-8 calcium fluorescence, ACh EC20; 0% = ACh EC20, 100% = maximal ACh;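 active = activation above its plate's cutoff, the mean activation of sample wells plus 3 SD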
CHRM5 antagonist: CHRM5 antagonism in calcium assay | hit rate 0.59% among 360,000 | CHO-hM5 cells, Fluo-8 calcium fluorescence, ACh EC80 | P08912 | inhibition, % at 3 µM;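 active = inhibition above a per-plate cutoff, the mean of that plate's test compounds plus 3 SD, cut at about 27% in these data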;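 also: 0% = acetylcholine EC80 with DMSO and 100% = DMSO without agonist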
The depositor's hits bear a star; ! = not confirmed by another sample. Rows were chosen to be rich in hits. Some 1.9% of all compounds tested hit in one or more screens of this group.

Results for COc1ccc(N2C(=O)Cc3c2nc(N)c(C#N)c3N)cc1 ?
M5 ag: 5; CHRM5 PAM: 6; CHRM4 antagonist: 28*; M4 ag: 2; M4 PAM: 10; CHRM5 antagonist: -2

How did O=C(CCOc1ccccc1)N1CCCC(Nc2ccccc2)C1 (stereo not drawn) do in these assays?
M5 ag: 0; CHRM5 PAM: -2; CHRM4 antagonist: -6; M4 ag: 3; M4 PAM: 3; CHRM5 antagonist: 0

Results for CC(C)(C)NC(=O)Cn1nnc(-c2ccccc2NC(=O)c2cnccn2)n1 ?
M5 ag: -2; CHRM5 PAM: 12; CHRM4 antagonist: -5; M4 ag: 1; M4 PAM: 6; CHRM5 antagonist: -4

How did O=C(CN1C(=O)COc2ccccc21)c1cccc(Cl)c1 do in these assays?
M5 ag: -9; CHRM5 PAM: -9; CHRM4 antagonist: 31*; M4 ag: 0; M4 PAM: -16; CHRM5 antagonist: 4

What do the screens show for `Nc1ccc(C(=O)O)c(O)c1`?
M5 ag: 0; CHRM5 PAM: -1; CHRM4 antagonist: 43*!; M4 ag: 2; M4 PAM: 8; CHRM5 antagonist: 0

What do the screens show for `CN1C(=O)C(O)(CC(=O)c2ccncc2)c2ccccc21` (stereo not drawn)?
M5 ag: -1; CHRM5 PAM: 17; CHRM4 antagonist: -9; M4 ag: 2; M4 PAM: 19*; CHRM5 antagonist: -6

Results for O=[N+]([O-])c1ccccc1CN1CCN(S(=O)(=O)Cc2ccccc2)CC1 ?
M5 ag: -2; CHRM5 PAM: 2; CHRM4 antagonist: 0; M4 ag: 2; M4 PAM: 15; CHRM5 antagonist: 5

Results for Cc1nc(C(F)(F)F)ccc1C(=O)N1CCCC(C(=O)O)CC1 (stereo not drawn) ?
M5 ag: 0; CHRM5 PAM: -3; CHRM4 antagonist: -8; M4 ag: 0; M4 PAM: 5; CHRM5 antagonist: 11

Results for CCC1CCCCN1CCCNC(=O)CSc1nc2nc(C)c(Cc3ccccc3Cl)c(C)n2n1 (stereo not drawn) ?
M5 ag: -11; CHRM5 PAM: -10; CHRM4 antagonist: 31*; M4 ag: 1; M4 PAM: -10; CHRM5 antagonist: 15

What do the screens show for `Nc1nnc(-c2cccc([N+](=O)[O-])c2)o1`?
M5 ag: -4; CHRM5 PAM: -2; CHRM4 antagonist: 7; M4 ag: 2; M4 PAM: -9; CHRM5 antagonist: 7

What do the screens show for `Cc1ccc(Cl)cc1NC(=O)C1CC(=O)N(C(C)C)C1` (stereo not drawn)?
M5 ag: 3; CHRM5 PAM: 4; CHRM4 antagonist: 7; M4 ag: 0; M4 PAM: 1; CHRM5 antagonist: 4

How did CC(=O)Nc1cccc(NC(=O)CS(=O)(=O)c2cn(CC(=O)N3CCCC3)c3ccccc23)c1 do in these assays?
M5 ag: -3; CHRM5 PAM: -1; CHRM4 antagonist: -5; M4 ag: 1; M4 PAM: -1; CHRM5 antagonist: -4

What do the screens show for `O=C(/C=C/c1cccc([N+](=O)[O-])c1)Nc1ccc(Cl)cn1`?
M5 ag: 3; CHRM5 PAM: -6; CHRM4 antagonist: 1; M4 ag: 1; M4 PAM: 1; CHRM5 antagonist: 1

Results for C[N+]1(C)CC[C@H](OC(=O)[C@@](O)(c2ccccc2)C2CCCC2)C1 ?
M5 ag: -1; CHRM5 PAM: -18; CHRM4 antagonist: 99*; M4 ag: 0; M4 PAM: -18; CHRM5 antagonist: 99*

How did CCCCc1ccc(NC(=O)CSc2nc3ncccc3[nH]2)cc1 do in these assays?
M5 ag: 5; CHRM5 PAM: -10; CHRM4 antagonist: 33*; M4 ag: 21; M4 PAM: -11; CHRM5 antagonist: 9

Results for C=C(Cl)COc1ccc2c(C)cc(=O)oc2c1 ?
M5 ag: -4; CHRM5 PAM: 18*; CHRM4 antagonist: 8; M4 ag: -2; M4 PAM: 10; CHRM5 antagonist: -14

How did O=C(NCCCN1CCN(Cc2ccccc2)CC1)c1nnc(Cc2c(F)cccc2Cl)o1 do in these assays?
M5 ag: -8; CHRM5 PAM: 5; CHRM4 antagonist: 13; M4 ag: 0; M4 PAM: -21; CHRM5 antagonist: -7

How did Cc1cc(C(=O)CSc2nc(N)cc(=O)[nH]2)c(C)n1CC1CCCO1 (stereo not drawn) do in these assays?
M5 ag: 0; CHRM5 PAM: -2; CHRM4 antagonist: 6; M4 ag: 1; M4 PAM: -2; CHRM5 antagonist: 23

What do the screens show for `Cc1ccc(SC(=O)c2c([N+](=O)[O-])c(C)nn2C)cc1`?
M5 ag: -19; CHRM5 PAM: -30; CHRM4 antagonist: 57*; M4 ag: -1; M4 PAM: -15; CHRM5 antagonist: 17

What do the screens show for `CC(=O)NCCCc1nc2ccccc2n1Cc1ccccc1C`?
M5 ag: 3; CHRM5 PAM: 2; CHRM4 antagonist: 27*; M4 ag: 2; M4 PAM: 10; CHRM5 antagonist: 0

How did O=S(=O)(O)c1cc(O)ccc1O do in these assays?
M5 ag: 36*; CHRM5 PAM: -13; CHRM4 antagonist: -8; M4 ag: 2; M4 PAM: 0; CHRM5 antagonist: -10

How did CCCN=C1CC(C)(C)CC(=O)/C1=C(/O)CCC do in these assays?
M5 ag: -4; CHRM5 PAM: -9; CHRM4 antagonist: 2; M4 ag: 0; M4 PAM: -1; CHRM5 antagonist: 3

How did Cc1ccoc1C(=O)N1CCCC(CCC(=O)N2CCN(c3ccccn3)CC2)C1 (stereo not drawn) do in these assays?
M5 ag: -5; CHRM5 PAM: 7; CHRM4 antagonist: -25; M4 ag: 4; M4 PAM: 11; CHRM5 antagonist: -9

How did CCc1ccccc1NC1c2ccccc2C(=O)N1c1cc(C)ccn1 (stereo not drawn) do in these assays?
M5 ag: -4; CHRM5 PAM: -2; CHRM4 antagonist: -1; M4 ag: -2; M4 PAM: 3; CHRM5 antagonist: -1

How did CN(C)c1ccc(/C=C/C(=O)c2cccc(Br)c2)cc1 do in these assays?
M5 ag: 78*; CHRM5 PAM: -24; CHRM4 antagonist: 63*; M4 ag: 349*; M4 PAM: -18; CHRM5 antagonist: 57*

Results for O=C(/C=C/c1ccccc1)NC(NC(=S)Nc1ccc(Cl)cc1Cl)C(Cl)(Cl)Cl (stereo not drawn) ?
M5 ag: 1; CHRM5 PAM: -19; CHRM4 antagonist: 9; M4 ag: 11; M4 PAM: -24; CHRM5 antagonist: 34*

Results for C#CCNC(=O)c1cc2sccc2n1C ?
M5 ag: 1; CHRM5 PAM: 5; CHRM4 antagonist: 2; M4 ag: 0; M4 PAM: -1; CHRM5 antagonist: 2
